Source: ChEMBL document CHEMBL3580575, “Monocarboxylate transporter 1 inhibitors as potential anticancer agents” (ACS Med Chem Lett, 2015)
pIC50: −log10 of the molar value.

How the values were obtained:
[1] = target: T1, Monocarboxylate transporter 1 (Rattus norvegicus, UniProt P53987); experiment: Inhibition of MCT1-mediated lactate transport in rat RBE4 cells incubated for 15 mins by [14C]-lactate uptake assay; assay type: cell-based
T1 sequence (P53987 whole entry): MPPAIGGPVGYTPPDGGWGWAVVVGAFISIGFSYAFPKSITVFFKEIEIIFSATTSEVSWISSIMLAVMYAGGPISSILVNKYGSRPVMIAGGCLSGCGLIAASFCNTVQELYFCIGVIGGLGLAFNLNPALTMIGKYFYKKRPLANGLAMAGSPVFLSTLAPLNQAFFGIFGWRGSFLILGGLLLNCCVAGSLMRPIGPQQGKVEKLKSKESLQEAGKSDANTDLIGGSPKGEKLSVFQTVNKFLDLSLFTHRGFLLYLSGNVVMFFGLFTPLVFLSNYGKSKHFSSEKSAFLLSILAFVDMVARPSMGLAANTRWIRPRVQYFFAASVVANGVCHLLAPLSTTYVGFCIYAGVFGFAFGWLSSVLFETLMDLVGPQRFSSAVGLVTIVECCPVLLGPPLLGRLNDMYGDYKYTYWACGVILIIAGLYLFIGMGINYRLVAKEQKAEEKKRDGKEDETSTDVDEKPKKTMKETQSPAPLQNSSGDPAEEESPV
How it was run: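 MCT1 inhibition measured as [14C]-lactate uptake in rat brain endothelial RBE4 cells, which highly express MCT1 (Western blot). IC50 is the test-compound concentration causing 50% transport inhibition.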

[2] = Solubility in water; assay type: physicochemical
Mus musculus [3] = experiment: Toxicity in CD1(ICR) mouse assessed as survival at 6.67 mg/kg, ip bid for 3 weeks; assay type: organism-based; conditions: in vivo, 504 h
How it was run: (§1)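 Healthy ICR mice were given 6.67 mg/kg ip, twice daily, in 0.1% DMSO in saline for three weeks. Survival and body weight gain were recorded and compared with a control group.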

Mus musculus [4] = experiment: Toxicity in CD1(ICR) mouse assessed as induction of weight gain at 6.67 mg/kg, ip bid for 3 weeks; assay type: organism-based; conditions: in vivo, 504 h; how it was run: as §1
Mus musculus [5] = experiment: Toxicity in CD1(ICR) mouse assessed as survival at 50 mg/kg, po bid for 3 weeks; assay type: organism-based; conditions: in vivo, 504 h
How it was run: (§2)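 In a follow-up systemic toxicity study, healthy ICR mice were dosed at 50 mg/kg either by oral gavage twice daily or ip once daily. Mortality and body weight gain were compared with a control group.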

Mus musculus [6] = experiment: Toxicity in CD1(ICR) mouse assessed as induction of weight gain at 50 mg/kg, po bid for 3 weeks; assay type: organism-based; conditions: in vivo, 504 h; how it was run: as §2
Mus musculus [7] = experiment: Toxicity in CD1(ICR) mouse assessed as survival at 50 mg/kg, ip qd for 3 weeks; assay type: organism-based; conditions: in vivo, 504 h; how it was run: as §2
Mus musculus [8] = experiment: Toxicity in CD1(ICR) mouse assessed as induction of weight gain at 50 mg/kg, ip qd for 3 weeks; assay type: organism-based; conditions: in vivo, 504 h; how it was run: as §2
[9] = Tmax in CD1(ICR) mouse at 100 mg/kg, ip by LC-MS/MS method; assay type: ADME, organism-based; conditions: in vivo
How it was run: (§3)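 Preliminary pharmacokinetics in ICR mice. Sixty mice were split into two groups and given 100 mg/kg, one group intraperitoneally and the other intragastrically.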

[10] = Tmax in CD1(ICR) mouse at 100 mg/kg, ig by LC-MS/MS method; assay type: ADME, organism-based; conditions: in vivo, po; how it was run: as §3
Mus musculus [11] = experiment: Drug elimination in CD1(ICR) mouse at 100 mg/kg, ip by LC-MS/MS method; assay type: ADME, organism-based; conditions: in vivo; how it was run: as §3
Mus musculus [12] = experiment: Drug elimination in CD1(ICR) mouse at 100 mg/kg, ig by LC-MS/MS method; assay type: ADME, organism-based; conditions: in vivo, po; how it was run: as §3
Mus musculus [13] = experiment: Toxicity in CD1(ICR) mouse assessed as survival at 6.67 mg/kg, ip bid for 3 weeks; conditions: in vivo, 504 h
Mus musculus [14] = experiment: Toxicity in CD1(ICR) mouse assessed as induction of weight gain at 6.67 mg/kg, ip bid for 3 weeks; conditions: in vivo, 504 h

SMILES | pIC50 [1] | further results
N#C/C(=C\c1ccc([N+](=O)[O-])cc1)C(=O)O | 6.30 | 
CCc1ccc(/C=C(\C#N)C(=O)O)cc1 | 6.30 | 
N#C/C(=C\c1ccc(Cl)cc1)C(=O)O | 6.30 | 
N#C/C(=C\c1ccc(Br)cc1)C(=O)O | 6.30 | 
N#C/C(=C\c1ccc(C#N)cc1)C(=O)O | 6.30 | 
N#C/C(=C\c1ccc2c(c1)OCO2)C(=O)O | 6.30 | 
CCN(CC)c1ccc(/C=C(\C#N)C(=O)O)cc1 | 7.15 | 
CCCN(CCC)c1ccc(/C=C(\C#N)C(=O)O)cc1 | 8.00 | 
CCCCN(CCCC)c1ccc(/C=C(\C#N)C(=O)O)cc1 | 7.52 | 
CC(C)CN(CC(C)C)c1ccc(/C=C(\C#N)C(=O)O)cc1 | 7.00 | 
CCCCCN(CCCCC)c1ccc(/C=C(\C#N)C(=O)O)cc1 | 6.85 | 
CCCCCCN(CCCCCC)c1ccc(/C=C(\C#N)C(=O)O)cc1 | 6.06 | 
C=CCN(CC=C)c1ccc(/C=C(\C#N)C(=O)O)cc1 | 6.96 | 
C#CCN(CC#C)c1ccc(/C=C(\C#N)C(=O)O)cc1 | 6.40 | 
N#C/C(=C\c1ccc(N(c2ccccc2)c2ccccc2)cc1)C(=O)O | 7.52 | 
N#C/C(=C\c1ccc(N2CCCC2)cc1)C(=O)O | 7.15 | 
N#C/C(=C\c1ccc(N2CCCCC2)cc1)C(=O)O | 6.85 | 
CCCN(CCC)c1ccc(/C=C(\C#N)C(=O)O)c(OC)c1 | 7.92 | 
COc1cc(N(CC(C)C)CC(C)C)ccc1/C=C(\C#N)C(=O)O | 7.96 | 
CCCCCN(CCCCC)c1ccc(/C=C(\C#N)C(=O)O)c(OC)c1 | 7.47 | 
COc1cc(N(c2ccccc2)c2ccccc2)ccc1/C=C(\C#N)C(=O)[O-].[Na+] | 7.96 | solubility [2]: 1000 µg/mL; Activity (Mus musculus [3]): Non-toxic; Activity (Mus musculus [4]): Non-toxic; Activity (Mus musculus [5]): Non-toxic; Activity (Mus musculus [6]): Non-toxic; Activity (Mus musculus [7]): Non-toxic; Activity (Mus musculus [8]): Non-toxic; Tmax [9]: 15 min; Tmax [10]: 18 min; Drug excretion (Mus musculus [11]): <= 24 hr; Drug excretion (Mus musculus [12]): <= 24 hr; Activity (Mus musculus [13]): Non-toxic; Activity (Mus musculus [14]): Non-toxic
C=CCN(CC=C)c1ccc(/C=C(\C#N)C(=O)O)c(OC)c1 | 7.54 | 
COc1cc(N2CCCC2)ccc1/C=C(\C#N)C(=O)[O-].[Na+] | 7.32 | solubility [2]: > 7000 µg/mL
COc1cc(N2CCCCC2)ccc1/C=C(\C#N)C(=O)[O-].[Na+] | 7.60 | solubility [2]: > 7000 µg/mL
Cc1ccc(/C=C(\C#N)C(=O)O)cc1 | 6.30 | 
CN(C)c1ccc(/C=C(\C#N)C(=O)O)cc1 | 6.85 | 
COc1ccc(/C=C(\C#N)C(=O)O)cc1 | 6.30 | 
N#C/C(=C\c1ccc(F)cc1)C(=O)O | 6.30 | 
